Assay [1] concerns membrane hyperpolarization in mV1aR-expressing CHO cells. The format is cell-based, Chinese hamster.
For assay [2], the system named is membrane hyperpolarization in qV1aR-expressing CHO cells. The format is cell-based, Chinese hamster.
Assay [3] concerns membrane hyperpolarization in hV1aR-expressing CHO cells. The format is cell-based, Chinese hamster.
In assay [4] the test system is non-transfected CHO-K1 cells. Particulars: ref 35 (Pierce et al. 2020); cited from earlier work.
Assay [5] deals with untransfected CHO-K1 cells. Particulars: ref 35 (Pierce et al. 2020); cited from earlier work.
The subject of assay [6] is marmoset vasopressin receptor 1a (mV1aR). Briefly: FLIPR Membrane Potential. Particulars: mV1aR expressing cells. The format is cell-based, marmoset (Callithrix jacchus). The method, boiled down:
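CHO-K1 cells stably expressing the species' V1aR were plated at 0.3 million cells/mL and grown overnight. They were loaded with FMP Blue in Locke's buffer (pH 7.4, 2.3 mM CaCl2) for 45 min at 37°C. After 60 s baseline, log concentrations of peptide were added, with all peptides run in parallel on one plate. Reads were ex 530/em 565 nm every 2 s for 200 s.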

Assay [7] deals with intracellular Ca2+ mobilization in mV1aR-expressing CHO cells. The format is cell-based, Chinese hamster. Particulars: 1 μM final concentration. A digest of the protocol:
(§1)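 Stably receptor-transfected CHO-K1 cells were plated at 0.3 million cells/mL and grown overnight. They were loaded for 60 min at 37°C with 4 μM Fluo-3 AM and 0.04% pluronic acid in Locke's buffer (pH 7.4, 2.3 mM CaCl2, 0.5 mM probenecid), then washed four times. Thapsigargin (1 μM final) was given for 5 min. After 60 s baseline, peptide was added and read at ex 488/em 538 nm every 2 s for 200 s.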

Assay [8] concerns intracellular Ca2+ mobilization in qV1aR-expressing CHO cells. The format is cell-based, Chinese hamster. Conditions: 1 μM final concentration. The method, boiled down:
as §1

Assay [9] has as its system intracellular Ca2+ mobilization in hV1aR-expressing CHO cells. The format is cell-based, Chinese hamster. Particulars: 1 μM final concentration. A digest of the protocol: as §1

Bridges are numbered along the chain shown (N, C = ends). Where no end group is shown, it is not given here.

With `CC(C)(O)[C@H]1O[C@H]2CC[C@@]3(C)[C@@](O)(CC[C@H]4Cc5c([nH]c6ccccc56)[C@@]43C)C2=CC1=O` [paxilline], in assay [1], the “effect of pretreatment on AVP and OT-analog induced membrane hyperpolarization” value is listed as “little to no effect”; the “effect on NS-1619-induced membrane hyperpolarization” value was “inhibited”. In [2], the “effect on NS-1619-induced membrane hyperpolarization” value is listed as “inhibited” and the “inhibition of AVP or OT-analog induced membrane hyperpolarization” value was 15-30%. In assay [3], the “effect of pretreatment on AVP and OT-analog induced membrane hyperpolarization” value is given as “little to no effect”; the “effect on NS-1619-induced membrane hyperpolarization” value was “inhibited”.

Turning to `Clc1ccccc1C(c1ccccc1)(c1ccccc1)n1cccn1` [TRAM-34], the “effect of pretreatment on AVP and OT-analog induced membrane hyperpolarization” value in assay [1], in assay [2] and in assay [3] was “most effective inhibition” in each case. In addition, the “effect on SKA-31-induced membrane hyperpolarization” value in assay [1], in assay [2] and in [3] was “inhibited” in each case.

Turning to `N=C(N)NCCC[C@H](NC(=O)[C@@H]1CCCN1C(=O)[C@@H]1CSSC[C@H](N)C(=O)N[C@@H](Cc2ccc(O)cc2)C(=O)N[C@@H](Cc2ccccc2)C(=O)N[C@@H](CCC(N)=O)C(=O)N[C@@H](CC(N)=O)C(=O)N1)C(=O)NCC(N)=O` [AVP, Arginine vasopressin], the “Ca2+ mobilization” value in assay [4] is “did not mobilize”. The induced hyperpolarizing response result in assay [5] was “absence”. The “shape of concentration response curve, membrane hyperpolarization” value in assay [6] is “U-shaped concentration response curve”.

Consider “apamin: selective inhibitor of SKCa channels (CNCKAPETALCARRCQQH-NH2; disulfide 1-11, 3-15; UniProt P01500 28-45, looked up)”, for which the “inhibition of AVP or OT-analog induced membrane hyperpolarization” value in assay [1] and in assay [2] was no more than 10% throughout. The “effect on AVP or Pro^8-OT-induced hyperpolarizing response” value in assay [3] is “did not markedly affect”. Also, the “reduction of Leu^8-OT-induced membrane hyperpolarization” value in assay [3] is reported as ~ 50%.

For the compound `CC(=O)OCOC(=O)CN(CC(=O)OCOC(C)=O)c1ccccc1OCCOc1ccccc1N(CC(=O)OCOC(C)=O)CC(=O)OCOC(C)=O` [BAPTA-AM, 1,2-Bis(2-aminophenoxy)ethane-N,N,N′,N′-tetraacetic acid tetrakis (acetoxymethyl ester)], the “effect of pretreatment on AVP and OT-analog induced membrane hyperpolarization” value in assay [1], in [2] and in [3] was “blocked” each time.

With `C/C=C(/C)C(=O)O[C@H]1C(C)=C2[C@H]([C@@H]1OC(=O)CCCCCCC)[C@@](C)(OC(C)=O)C[C@H](OC(=O)CCC)[C@@]1(O)[C@H]2OC(=O)[C@@]1(C)O` [thapsigargin], the “effect of pretreatment on AVP and OT-analog induced calcium mobilization” value in [7], in [8] and in assay [9] was “blocked” throughout. Moreover, the “effect of pretreatment on AVP and OT-analog induced membrane hyperpolarization” value in [1], in [2] and in assay [3] was “eliminated” each time.
